The source of these data is publication PMC8223535 (The Yale Journal of Biology and Medicine, 2021).

Structures are written as SMILES.

The subject of data set [1] is T. brucei brucei (Lafia strain). The experiment in a line: In vivo anti-Trypanosoma evaluation in infected rats. On the set-up: species or system Trypanosoma brucei brucei in male Wistar rats. The conditions noted are these: 3.5 mg/kg bw in corn oil, reference drug, data not shown. A digest of the protocol: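 Male Wistar rats (120–130 g, acclimated 14 days) each received 0.2 mL of infected rat blood diluted in 0.9% saline (1 x 102 trypanosomes). Dosing began after the 72-h lag, on the first parasite-positive day. It ran daily for 5 days: test compound at 40 mg/kg bw or diminazene aceturate at 3.5 mg/kg bw, in corn oil. Controls were vehicle-infected and uninfected. Tail-blood smears were counted at ×100, and survival was tracked. n=5, mean ± SEM, ANOVA with Dunnett.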

For data set [2] the following is noted: cited from earlier work.
Data set [3] concerns Trypanosoma congolense IL3000 bloodstream form. The data set is described as follows: In vitro anti-Trypanosoma activity, luminescence-based parasite viability. It is filed as cell-based. The conditions noted are these: 72 h, 0 to 25 µg/mL. A digest of the protocol: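 T. congolense IL3000 bloodstream forms were kept in HMI-9-type medium (IMDM, 20% FBS, supplements) in air at 33°C. Parasites were seeded at 1 × 10^5 cells/mL with test compound at 0 to 25 µg/mL and incubated 72 h at 33°C. Viability was read by ATP luminescence. Pentamidine was the reference. The 50% value came from a non-linear regression dose-response fit. Triplicates, three independent runs.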

Take `CC(=O)NCC(=O)O.CC(=O)NCC(=O)O.N=C(N)c1ccc(N=NNc2ccc(C(=N)N)cc2)cc1` [diminazene aceturate]: in data set [1], the “outcome of infected rats (survival)” value is listed as “survived the infection” and the “systemic parasite burden of infected rats” value is given as “systemic parasite burden cleared”. On to `Nc1nc(N)nc(Nc2ccc([As]3SCC(CO)S3)cc2)n1` (centres unmarked) [melarsoprol], for which the encephalopathy result in data set [2] (patients treated for late-stage trypanosomiasis) is “more than 10 % of patients”. Moreover, in data set [2] (share of the encephalopathy cases), the “fatal outcomes among encephalopathy cases” value was 40%. As for `N=C(N)c1ccc(OCCCCCOc2ccc(C(=N)N)cc2)cc1` [pentamidine], the “effect on in vitro growth of T. congolense (in words)” value in data set [3] is recorded as “appreciably hindered the in vitro growth of T. congolense”.
